Measured values published in ChEMBL document CHEMBL3751754, “In vitro efficacy of 2,N-bisarylated 2-ethoxyacetamides against Plasmodium falciparum” (Bioorg Med Chem Lett, 2016).

Columns and labels:
[1] = Bio-transformation in human liver microsomes at 25 uM after 30 mins by LC-MS analysis; format: ADME; conditions: read-out: Drug metabolism
Summary of the method: (§1)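 Test compound at 25 µM with pooled human liver microsomes (0.5 mg/mL total protein) in 0.1 M sodium phosphate, pH 7.4. An NADPH-regenerating system was included (1.25 mM NADP+, 3.3 mM glucose-6-phosphate, 3.3 mM MgCl2). Reaction was started with glucose-6-phosphate dehydrogenase (1 unit/mL final). Parent remaining at various time points was measured by LC-MS. Half-life assumed first-order decay; values from one experiment.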

Plasmodium falciparum [2] = assay: Antiplasmodial activity against chloroquine, quinine and pyrimethamine-resistant Plasmodium falciparum W2 assessed as inhibition of [3H]-hypoxanthine uptake after 48 hrs by liquid scintillation counting analysis; format: functional, organism-based
Summary of the method: (§2)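 IC50 from inhibition of [3H]hypoxanthine uptake by P. falciparum W2 or D6 parasites. Values come from a single experiment.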

[3] = Half life in mouse liver microsomes at 25 uM by LC-MS analysis; format: ADME
[4] = Half life in human liver microsomes at 25 uM by LC-MS analysis; format: ADME; summary of the method: as §1
Plasmodium falciparum [5] = assay: Antiplasmodial activity against mefloquine-resistant Plasmodium falciparum D6 assessed as inhibition of [3H]-hypoxanthine uptake after 48 hrs by liquid scintillation counting analysis; format: functional, organism-based; summary of the method: as §2
Plasmodium falciparum [6] = assay: Resistant index, ratio of IC50 for chloroquine, quinine and pyrimethamine-resistant Plasmodium falciparum W2 to IC50 for mefloquine-resistant Plasmodium falciparum D6; format: functional
Summary of the method: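 Index is W2 IC50 divided by D6 IC50. Each IC50 is from inhibition of [3H]hypoxanthine uptake in a single experiment.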

O=C(/C=C/c1cnc2ccccc2c1)c1cc(Cl)ccc1Cl
metabolised at 0.5 h, 25 µM [1]: 100%

O=C(/C=C/c1ccnc2ccccc12)c1ccc(Cl)c(Cl)c1
metabolised at 0.5 h, 25 µM [1]: 100%

CCOC(C(=O)Nc1ccc(Cl)cc1Cl)c1cnc2ccccc2c1 (stereo not drawn)
IC50 (Plasmodium falciparum [2]): 2 µM | half-life at 25 µM [3]: > 60 min | half-life at 25 µM [4]: > 60 min | IC50 (Plasmodium falciparum [5]): 4.5 µM | Ratio IC50 (Plasmodium falciparum [6]): 0.43

CCOC(C(=O)Nc1cccc2ncccc12)c1ccc(Cl)c(Cl)c1 (stereo not drawn)
IC50 (Plasmodium falciparum [2]): > 27 µM | IC50 (Plasmodium falciparum [5]): > 27 µM

CCOC(C(=O)Nc1ccc2ncccc2c1)c1ccc(Cl)cc1Cl (stereo not drawn)
IC50 (Plasmodium falciparum [2]): 14 µM | IC50 (Plasmodium falciparum [5]): 15 µM | Ratio IC50 (Plasmodium falciparum [6]): 0.92

CCOC(C(=O)Nc1ccnc2ccccc12)c1ccc(Cl)cc1Cl (stereo not drawn)
IC50 (Plasmodium falciparum [2]): 15 µM | IC50 (Plasmodium falciparum [5]): 14 µM | Ratio IC50 (Plasmodium falciparum [6]): 1

CCOC(C(=O)Nc1cc(Cl)ccc1Cl)c1ccnc2ccccc12 (stereo not drawn)
IC50 (Plasmodium falciparum [2]): 15 µM | IC50 (Plasmodium falciparum [5]): 14 µM | Ratio IC50 (Plasmodium falciparum [6]): 1

CCOC(C(=O)Nc1cnc2ccccc2c1)c1ccc(Cl)c(Cl)c1 (stereo not drawn)
IC50 (Plasmodium falciparum [2]): 5.9 µM | IC50 (Plasmodium falciparum [5]): 13 µM

CCOC(C(=O)Nc1ccc(Cl)c(Cl)c1)c1ccnc2ccccc12 (stereo not drawn)
IC50 (Plasmodium falciparum [2]): 12 µM | IC50 (Plasmodium falciparum [5]): 15 µM | Ratio IC50 (Plasmodium falciparum [6]): 0.8

CCOC(C(=O)Nc1ccnc2ccccc12)c1cc(Cl)ccc1Cl (stereo not drawn)
IC50 (Plasmodium falciparum [2]): 14 µM | IC50 (Plasmodium falciparum [5]): 12 µM | Ratio IC50 (Plasmodium falciparum [6]): 1.2

CCOC(C(=O)Nc1cccc2cccnc12)c1ccc(Cl)c(Cl)c1 (stereo not drawn)
IC50 (Plasmodium falciparum [2]): 16 µM | IC50 (Plasmodium falciparum [5]): 20 µM | Ratio IC50 (Plasmodium falciparum [6]): 0.84

CCOC(C(=O)Nc1cccc2ncccc12)c1ccc(Cl)cc1Cl (stereo not drawn)
IC50 (Plasmodium falciparum [2]): > 27 µM | IC50 (Plasmodium falciparum [5]): > 27 µM

CCOC(C(=O)Nc1ccc(Cl)c(Cl)c1)c1cnc2ccccc2c1 (stereo not drawn)
IC50 (Plasmodium falciparum [2]): 13 µM | IC50 (Plasmodium falciparum [5]): 18 µM | Ratio IC50 (Plasmodium falciparum [6]): 0.71

CCOC(C(=O)Nc1ccc2ccccc2n1)c1ccc(Cl)c(Cl)c1 (stereo not drawn)
IC50 (Plasmodium falciparum [2]): 15 µM | IC50 (Plasmodium falciparum [5]): 19 µM | Ratio IC50 (Plasmodium falciparum [6]): 0.76

CCOC(C(=O)Nc1cccc2cccnc12)c1cc(Cl)ccc1Cl (stereo not drawn)
IC50 (Plasmodium falciparum [2]): > 27 µM | IC50 (Plasmodium falciparum [5]): 14 µM

CCOC(C(=O)Nc1ccc(Cl)cc1)c1ccc(Cl)cc1 (stereo not drawn)
IC50 (Plasmodium falciparum [2]): 11 µM | metabolised at 0.5 h, 25 µM [1]: 0% | IC50 (Plasmodium falciparum [5]): 7.3 µM | Ratio IC50 (Plasmodium falciparum [6]): 1.5

CCOC(C(=O)Nc1ccc2ccccc2n1)c1ccc(Cl)cc1Cl (stereo not drawn)
IC50 (Plasmodium falciparum [2]): 14 µM | IC50 (Plasmodium falciparum [5]): 15 µM | Ratio IC50 (Plasmodium falciparum [6]): 0.88

CCOC(C(=O)Nc1cnc2ccccc2c1)c1ccc(Cl)cc1Cl (stereo not drawn)
IC50 (Plasmodium falciparum [2]): 27 µM | IC50 (Plasmodium falciparum [5]): 9.8 µM | Ratio IC50 (Plasmodium falciparum [6]): 2.7

CCOC(C(=O)Nc1cc(Cl)ccc1Cl)c1cnc2ccccc2c1 (stereo not drawn)
IC50 (Plasmodium falciparum [2]): 14 µM | IC50 (Plasmodium falciparum [5]): 14 µM | Ratio IC50 (Plasmodium falciparum [6]): 1.1

CCOC(C(=O)Nc1ccnc2ccccc12)c1ccc(Cl)c(Cl)c1 (stereo not drawn)
IC50 (Plasmodium falciparum [2]): 1.7 µM | half-life at 25 µM [3]: 30 min | half-life at 25 µM [4]: 27 min | IC50 (Plasmodium falciparum [5]): 3.2 µM | Ratio IC50 (Plasmodium falciparum [6]): 0.53

CCOC(C(=O)Nc1cccc2ncccc12)c1cc(Cl)ccc1Cl (stereo not drawn)
IC50 (Plasmodium falciparum [2]): 15 µM | IC50 (Plasmodium falciparum [5]): 11 µM | Ratio IC50 (Plasmodium falciparum [6]): 1.4

CCOC(C(=O)Nc1ccc2ncccc2c1)c1ccc(Cl)c(Cl)c1 (stereo not drawn)
IC50 (Plasmodium falciparum [2]): 9.1 µM | IC50 (Plasmodium falciparum [5]): 7.7 µM

CCOC(C(=O)Nc1ccc2ncccc2c1)c1cc(Cl)ccc1Cl (stereo not drawn)
IC50 (Plasmodium falciparum [2]): > 17 µM | IC50 (Plasmodium falciparum [5]): > 17 µM

CCOC(C(=O)Nc1cccc2cccnc12)c1ccc(Cl)cc1Cl (stereo not drawn)
IC50 (Plasmodium falciparum [2]): > 27 µM | IC50 (Plasmodium falciparum [5]): > 27 µM

CCOC(C(=O)Nc1ccc2ccccc2n1)c1cc(Cl)ccc1Cl (stereo not drawn)
IC50 (Plasmodium falciparum [2]): > 27 µM | IC50 (Plasmodium falciparum [5]): 19 µM

CCOC(C(=O)Nc1ccc(Cl)cc1Cl)c1ccnc2ccccc12 (stereo not drawn)
IC50 (Plasmodium falciparum [2]): 1.8 µM | half-life at 25 µM [3]: > 60 min | half-life at 25 µM [4]: > 60 min | IC50 (Plasmodium falciparum [5]): 6.9 µM | Ratio IC50 (Plasmodium falciparum [6]): 0.26

CCOC(C(=O)Nc1cnc2ccccc2c1)c1cc(Cl)ccc1Cl (stereo not drawn)
IC50 (Plasmodium falciparum [2]): 9.6 µM | half-life at 25 µM [3]: 9 min | half-life at 25 µM [4]: 27 min | IC50 (Plasmodium falciparum [5]): 6.7 µM | Ratio IC50 (Plasmodium falciparum [6]): 1.4

O=C(/C=C/c1ccnc2ccccc12)c1cc(Cl)ccc1Cl
metabolised at 0.5 h, 25 µM [1]: 100%

O=C(/C=C/c1ccc(Cl)cc1)c1ccc(Cl)cc1 [4',4-DICHLOROCHALCONE]
IC50 (Plasmodium falciparum [2]): 5.3 µM | metabolised at 0.5 h, 25 µM [1]: 85% | IC50 (Plasmodium falciparum [5]): 2.6 µM | Ratio IC50 (Plasmodium falciparum [6]): 2
